The record followed here is ChEMBL document CHEMBL6134787, “Fexinidazole optimization: enhancing anti-leishmanial profile, metabolic stability and hERG safety” (RSC Med Chem, 2024).

Chain of hERG (KCNH2) (Q12809 whole entry): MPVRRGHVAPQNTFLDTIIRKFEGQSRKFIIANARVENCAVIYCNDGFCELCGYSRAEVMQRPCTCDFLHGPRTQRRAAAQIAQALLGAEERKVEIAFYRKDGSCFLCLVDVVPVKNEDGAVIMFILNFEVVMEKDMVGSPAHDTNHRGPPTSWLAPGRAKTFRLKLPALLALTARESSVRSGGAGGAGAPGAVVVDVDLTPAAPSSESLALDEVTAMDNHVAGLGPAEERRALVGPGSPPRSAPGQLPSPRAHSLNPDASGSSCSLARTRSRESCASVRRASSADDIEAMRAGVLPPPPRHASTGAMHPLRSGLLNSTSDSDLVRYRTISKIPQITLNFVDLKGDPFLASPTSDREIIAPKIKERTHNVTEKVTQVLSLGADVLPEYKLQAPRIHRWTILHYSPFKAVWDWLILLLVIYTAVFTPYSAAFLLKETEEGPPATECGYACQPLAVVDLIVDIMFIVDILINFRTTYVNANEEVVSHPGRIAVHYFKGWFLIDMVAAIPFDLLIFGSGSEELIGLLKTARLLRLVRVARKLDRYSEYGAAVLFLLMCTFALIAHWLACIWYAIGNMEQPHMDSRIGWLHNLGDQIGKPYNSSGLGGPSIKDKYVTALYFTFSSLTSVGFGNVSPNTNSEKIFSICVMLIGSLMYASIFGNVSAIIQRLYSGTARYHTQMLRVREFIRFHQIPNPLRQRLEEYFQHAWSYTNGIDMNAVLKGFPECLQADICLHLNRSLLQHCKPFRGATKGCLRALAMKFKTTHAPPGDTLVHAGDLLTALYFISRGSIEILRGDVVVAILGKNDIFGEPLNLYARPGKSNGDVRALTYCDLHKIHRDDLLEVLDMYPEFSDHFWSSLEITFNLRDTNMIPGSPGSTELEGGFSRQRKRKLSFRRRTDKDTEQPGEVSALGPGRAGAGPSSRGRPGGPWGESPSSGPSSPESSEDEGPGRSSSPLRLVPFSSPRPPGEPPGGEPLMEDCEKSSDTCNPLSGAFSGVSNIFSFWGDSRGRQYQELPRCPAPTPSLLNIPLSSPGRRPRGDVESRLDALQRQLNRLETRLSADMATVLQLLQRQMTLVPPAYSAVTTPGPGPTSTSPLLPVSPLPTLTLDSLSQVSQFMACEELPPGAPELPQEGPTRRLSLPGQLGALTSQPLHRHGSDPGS

One data set has as its system Leishmania major. In words: Antileishmanial activity against wild type Leishmania major FV1 promastigotes […] assessed as inhibition of parasite growth incubated for 72 hrs by automatic microtiter plate reader analysis. Format: functional, organism-based.
Details: not given
The method, boiled down: (§1)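 Promastigotes were grown in Schneider's medium (4 mM glutamine, gentamicin, 10% heat-inactivated FBS, pH 6.9, 27 °C). Cells were seeded at 1.5 × 10^5/well and exposed to a concentration series for 72 h at 27 °C.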
Turning to `Cn1c([N+](=O)[O-])cnc1C(=O)N1CCS(=O)(=O)CC1`, the IC50 amounted to 3.4 µM.
On the same count and under the same terms, the result for `Cn1c([N+](=O)[O-])cnc1CCc1ccc(S(C)(=N)=O)cc1` (stereo unspecified) reads 11.8 µM.
As for `CSc1ccc(CCc2ncc([N+](=O)[O-])n2C)cc1`, the IC50 came to 9.1 µM.
With `CSc1ccc(Cn2ccn3cc([N+](=O)[O-])nc3c2=O)cc1`, the IC50 was 8.9 µM.
For `CSc1ccc(OCc2ncc(C#N)n2C)cc1`, the IC50 was more than 20 µM.

A further data set addresses hERG (KCNH2) (Homo sapiens, UniProt Q12809). In words: Inhibition of human ERG stably overexpressed in HEK293 cells assessed as remaining activity at 6 uM incubated for 30 mins by FLIPR assay. Format: toxicity, cell-based. To be noted: HEK293 cells stably overexpressing hERG, read-out: Activity. The method, boiled down: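 HEK-293 cells stably expressing hERG, seeded at 60 000/well and grown 24 h. Compounds were added in DMSO (final 0.5%) and incubated 30 min in the dark. After 20 s baseline, Tl+ stimulus (3 mM) was added and fluorescence (ex 485/em 535 nm) recorded for 2.5 min.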
(The hERG channel carries a current that helps repolarise heart muscle cells.)
For the molecule `CSc1ccc(CCc2ncc([N+](=O)[O-])n2C)cc1`, the activity at 0.5 h, 6 µM was found to be 64%.

The subject of another data set is Leishmania donovani. As to the kind of experiment: Antileishmanial activity against miltefosine resistant Leishmania donovani HU3MILR40 promastigotes […] assessed as inhibition of parasite growth incubated for 72 hrs by automatic microtiter plate reader analysis. Format: functional, organism-based.
Details: not given
The method, boiled down: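 Promastigote (free parasite) assay: Schneider's Drosophila medium with 4 mM glutamine, 25 μg mL−1 gentamicin, 10% heat-inactivated FBS, pH 6.9, 27 °C. 1.5 × 10^5 promastigotes per well exposed to a concentration series for 72 h at 27 °C.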
Consider `Cn1c([N+](=O)[O-])cnc1C(=O)N1CCS(=O)(=O)CC1`, for which the 50% inhibitory concentration (IC50) was found to be 13.7 µM.
On the same count and under the same terms, the result for `Cn1c([N+](=O)[O-])cnc1CCc1ccc(S(C)(=N)=O)cc1` (stereo unspecified) reads more than 20 µM; that for `CSc1ccc(CCc2ncc([N+](=O)[O-])n2C)cc1`, 7.1 µM; that for `CSc1ccc(Cn2ccn3cc([N+](=O)[O-])nc3c2=O)cc1`, more than 20 µM.
Same read-out and setting: the result for `CSc1ccc(OCc2ncc(C#N)n2C)cc1` reads more than 20 µM.

For another data set, the system named is Leishmania donovani. As to the kind of experiment: Antileishmanial activity against wild type Leishmania donovani HU3 promastigotes […] assessed as inhibition of parasite growth incubated for 72 hrs by automatic microtiter plate reader analysis. Format: functional, organism-based.
Details: not given
Consider `Cn1c([N+](=O)[O-])cnc1C(=O)N1CCS(=O)(=O)CC1`, for which the 50% inhibitory concentration (IC50) is 7.5 µM.
Same read-out and setting: the figure for `Cn1c([N+](=O)[O-])cnc1CCc1ccc(S(C)(=N)=O)cc1` (stereo unspecified) is more than 20 µM; for `CSc1ccc(CCc2ncc([N+](=O)[O-])n2C)cc1` it is 12.5 µM; for `CSc1ccc(Cn2ccn3cc([N+](=O)[O-])nc3c2=O)cc1` it is more than 16.6 µM.
On the same count and under the same terms, the result for `CSc1ccc(OCc2ncc(C#N)n2C)cc1` reads more than 20 µM.

The test system of a further data set is RAW264.7. As to the kind of experiment: Cytotoxicity against mouse RAW264.7 cells assessed as inhibition of cell growth incubated for 72 hrs by MTS assay. To be noted: RAW264.7, 72 h. Format: functional, cell-based. The method, boiled down: (§2)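 Cells in DMEM + 10% heat-inactivated FBS with penicillin/streptomycin at 37 °C, 5% CO2. They were seeded at 1 × 10^4/well and incubated with a concentration series for 72 h at 37 °C. Viability was read by MTS/PMS assay at 490 nm and IC50 derived.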
(In general: Tetrazolium assays rely on reduction of a dye to a coloured formazan, in cell work by metabolically active cells.)
Regarding `Cn1c([N+](=O)[O-])cnc1C(=O)N1CCS(=O)(=O)CC1`, the 50% inhibitory concentration (IC50) was more than 100 µM.
Still for that read-out and setting: the result for `Cn1c([N+](=O)[O-])cnc1CCc1ccc(S(C)(=N)=O)cc1` (stereo unspecified) reads more than 100 µM; that for `CSc1ccc(CCc2ncc([N+](=O)[O-])n2C)cc1`, more than 91.7 µM.
For the molecule `CSc1ccc(Cn2ccn3cc([N+](=O)[O-])nc3c2=O)cc1`, the IC50 came out at 48.1 µM.
The same measure, in the same setting: the result for `CSc1ccc(OCc2ncc(C#N)n2C)cc1` reads more than 99.8 µM.

The test system of a further data set is Leishmania braziliensis. In words: Antileishmanial activity against wild type Leishmania braziliensis UA847 promastigotes […] assessed as inhibition of parasite growth incubated for 72 hrs by automatic microtiter plate reader analysis. Format: functional, organism-based.
Details: not given
The gist of the method: as §1
Take `Cn1c([N+](=O)[O-])cnc1C(=O)N1CCS(=O)(=O)CC1`: the IC50 is 12.2 µM.
Take `Cn1c([N+](=O)[O-])cnc1CCc1ccc(S(C)(=N)=O)cc1` (stereo unspecified): the half-maximal inhibitory concentration (IC50) was more than 20 µM.
On the same count and under the same terms, the figure for `CSc1ccc(CCc2ncc([N+](=O)[O-])n2C)cc1` is 17.5 µM.
The same measure, in the same setting: the result for `CSc1ccc(Cn2ccn3cc([N+](=O)[O-])nc3c2=O)cc1` reads more than 20 µM; that for `CSc1ccc(OCc2ncc(C#N)n2C)cc1`, more than 20 µM.

Tested on in a further data set: not listed separately
In words: Metabolic stability in rat liver microsome assessed as compound remaining at 20 uM measured after 32 mins in presence of NADP and GSH by HPLC analysis. To be noted: liver microsomes, read-out: Stability. Format: ADME. The method, boiled down:
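Rat liver microsomes (final 2 mg/mL) in 50 mM phosphate pH 7.4 with 0.3 mM NADP+, 5.3 mM glucose-6-phosphate, G6PDH, 10 mM MgCl2 and 5 mM EDTA. 20 μM compound added at 37 °C. Aliquots at 0, 16 and 32 min were quenched in ice-cold acetonitrile and centrifuged. HPLC peak area at 254/280 nm was expressed relative to 0 min.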
(Microsomes from liver hold many membrane-bound enzymes, among them those of drug oxidation.)
Regarding `Cn1c([N+](=O)[O-])cnc1C(=O)N1CCS(=O)(=O)CC1`, the remaining at 32 min, 20 µM is 100%.
With `Cn1c([N+](=O)[O-])cnc1CCc1ccc(S(C)(=N)=O)cc1` (stereo unspecified), the remaining at 32 min, 20 µM was 100%.
Still for that read-out and setting: the result for `CSc1ccc(CCc2ncc([N+](=O)[O-])n2C)cc1` reads 0%.
For `CSc1ccc(Cn2ccn3cc([N+](=O)[O-])nc3c2=O)cc1`, the remaining at 32 min, 20 µM was 93.1%.
Same read-out and setting: the figure for `CSc1ccc(OCc2ncc(C#N)n2C)cc1` is 8.2%.

Tested on in the next data set: not listed separately
In words: Cytotoxicity against mouse L929 cells assessed as inhibition of cell growth incubated for 72 hrs by MTS assay. Format: toxicity, cell-based.
Details: not given
The gist of the method: as §2
On to `Cn1c([N+](=O)[O-])cnc1C(=O)N1CCS(=O)(=O)CC1`, for which the IC50 at 72 h was more than 100 µM.
Still for that read-out and setting: the result for `Cn1c([N+](=O)[O-])cnc1CCc1ccc(S(C)(=N)=O)cc1` (stereo unspecified) reads more than 100 µM; that for `CSc1ccc(CCc2ncc([N+](=O)[O-])n2C)cc1`, more than 100 µM.
Consider `CSc1ccc(Cn2ccn3cc([N+](=O)[O-])nc3c2=O)cc1`, for which the IC50 at 72 h is more than 57.5 µM.
The same measure, in the same setting: the figure for `CSc1ccc(OCc2ncc(C#N)n2C)cc1` is more than 100 µM.

In another data set the target is Voltage-gated inwardly rectifying potassium channel KCNH2 (Homo sapiens, UniProt Q12809). As to the kind of experiment: Inhibition of human ERG stably overexpressed in HEK293 cells incubated for 30 mins by FLIPR assay. The following applies: human, hek293, 0.5 h; time 30 min. Format: toxicity, cell-based.
Chain of Voltage-gated inwardly rectifying potassium channel KCNH2 (Q12809 whole entry): as above
On to `Cn1c([N+](=O)[O-])cnc1C(=O)N1CCS(=O)(=O)CC1`, for which the IC25 is more than 6.2 µM.
The same measure, in the same setting: the figure for `Cn1c([N+](=O)[O-])cnc1CCc1ccc(S(C)(=N)=O)cc1` (stereo unspecified) is 49.4 µM; for `CSc1ccc(CCc2ncc([N+](=O)[O-])n2C)cc1` it is 9.8 µM; for `CSc1ccc(Cn2ccn3cc([N+](=O)[O-])nc3c2=O)cc1` it is more than 2 µM.
Still for that read-out and setting: the result for `CSc1ccc(OCc2ncc(C#N)n2C)cc1` reads 27.1 µM.

A further data set deals with Leishmania amazonensis. In words: Antileishmanial activity against wild type Leishmania amazonensis LV78 promastigotes […] assessed as inhibition of parasite growth incubated for 72 hrs by automatic microtiter plate reader analysis. Format: functional, organism-based.
Details: not given
The method, boiled down:
as §1
Regarding `Cn1c([N+](=O)[O-])cnc1C(=O)N1CCS(=O)(=O)CC1`, the IC50 is 13.3 µM.
In the case of `Cn1c([N+](=O)[O-])cnc1CCc1ccc(S(C)(=N)=O)cc1` (stereo unspecified), the concentration for half-maximal inhibition (IC50) is more than 20 µM.
Same read-out and setting: the figure for `CSc1ccc(CCc2ncc([N+](=O)[O-])n2C)cc1` is 27.2 µM.
The same measure, in the same setting: the figure for `CSc1ccc(Cn2ccn3cc([N+](=O)[O-])nc3c2=O)cc1` is more than 20 µM.
The same measure, in the same setting: the figure for `CSc1ccc(OCc2ncc(C#N)n2C)cc1` is more than 20 µM.

Tested on in a further data set: not listed separately
As to the kind of experiment: Metabolic stability in rat liver S9 fraction assessed as compound remaining at 20 uM measured after 32 mins in presence of NADP and GSH by HPLC analysis. To be noted: read-out: Stability. Format: ADME, subcellular. The method, boiled down:
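Rat liver S9 (final 4 mg/mL) in 50 mM phosphate pH 7.4 with NADPH-regenerating system (0.3 mM NADP+, 5.3 mM glucose-6-phosphate, G6PDH), 10 mM MgCl2 and 5 mM EDTA. Pre-warmed 10 min at 37 °C, then 20 μM compound and 5.5 μM GSH added. Samples taken at 0, 16 and 32 min were quenched in ice-cold acetonitrile. HPLC (254/280 nm) peak area was expressed relative to 0 min.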
For `Cn1c([N+](=O)[O-])cnc1C(=O)N1CCS(=O)(=O)CC1`, the remaining at 32 min, 20 µM worked out at 100%.
Still for that read-out and setting: the result for `Cn1c([N+](=O)[O-])cnc1CCc1ccc(S(C)(=N)=O)cc1` (stereo unspecified) reads 100%; that for `CSc1ccc(CCc2ncc([N+](=O)[O-])n2C)cc1`, 47.5%; that for `CSc1ccc(Cn2ccn3cc([N+](=O)[O-])nc3c2=O)cc1`, 100%.
For `CSc1ccc(OCc2ncc(C#N)n2C)cc1`, the remaining at 32 min, 20 µM was determined as 82.6%.

Tested on in the next data set: not listed separately
In words: Hepatotoxicity against mouse TAMH cells assessed as cell viability at 7.8 to 125 uM incubated for 24 to 48 hrs by MTT assay. Format: toxicity, cell-based. To be noted: dose lower 7.8 µM, time lower 24 hrs, dose upper 125 µM, time upper 48 hrs, read-out: Activity. The gist of the method: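 TAMH mouse liver cells in FCS-free DMEM/F12 with 5% PANEXIN NTA, 10 mM nicotinamide and gentamicin. Seeded at 20 000/well and attached 24 h at 37 °C, 5% CO2. DMSO-diluted compounds were applied for 24 or 48 h. MTT was added for 4 h, formazan dissolved in DMSO and A570 read. Viability was background-corrected and expressed relative to DMSO controls; mean ± SD, ≥3 experiments.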
As for `Cn1c([N+](=O)[O-])cnc1C(=O)N1CCS(=O)(=O)CC1`, the viability at up to 125 µM was more than 50%.
For the molecule `Cn1c([N+](=O)[O-])cnc1CCc1ccc(S(C)(=N)=O)cc1` (stereo unspecified), the viability at up to 125 µM was more than 50%.
As to `CSc1ccc(CCc2ncc([N+](=O)[O-])n2C)cc1`, the viability at up to 125 µM was more than 50%.
On the same count and under the same terms, the figure for `CSc1ccc(Cn2ccn3cc([N+](=O)[O-])nc3c2=O)cc1` is more than 50%; for `CSc1ccc(OCc2ncc(C#N)n2C)cc1` it is more than 50%.

A word on the IC50: it is the concentration at which inhibition is half-maximal. The IC25 is the concentration at which the effect reaches the 25% level.
